From ChEMBL document CHEMBL4043208, “Small molecule inhibitors of bacterial transcription complex formation” (2017) come the findings set out here.

One experiment relates to Bacillus subtilis. The experiment is described as follows: Growth inhibition of Bacillus subtilis 168 at 0.2 mM measured every 10 mins over 16 hrs relative to control. Particulars: subsp. subtilis str. 168, read-out: GI. Type of experiment: functional. The essentials: (§1)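 Cultures grown with compound at 0.2 mM; growth expressed as a percentage of the untreated positive control (growth without inhibitor, taken as 100%). B. subtilis (Gram-positive) and E. coli (Gram-negative) assayed in parallel.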

Experiment [1] concerns Bacillus subtilis subsp. subtilis str. 168. The experiment is described as follows: Inhibition of Bacillus subtilis 168 RNA polymerase subunit beta' CH region interaction with full length sigmaA at 15 uM by ELISA relative to control. The method, boiled down:
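ELISA measuring binding of B. subtilis σA to the β'-CH region of core RNAP with compound at 15 μM. Signal expressed as a percentage of the positive control (σA–β'-CH interaction without inhibitor, set at 100%).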
A general note: ELISA stands for enzyme-linked immunosorbent assay.

The test system of another experiment is Escherichia coli. The experiment is described as follows: Growth inhibition of Escherichia coli DH5[alpha] at 0.2 mM measured every 10 mins over 16 hrs relative to control. The conditions noted are these: read-out: GI. Type of experiment: functional. The method, boiled down: as §1

The inhibition is the change of the read-out against control, counted positive when it falls. A lower inhibition goes with little suppression. Turning to `COC(=O)c1cc2c(OC)cc(OC)c(C=C3C(=O)NC(=S)NC3=O)c2[nH]1`, the figures for the inhibition of growth at 200 µM in the experiment on Bacillus subtilis and in the experiment on Escherichia coli were 91% and 57%, respectively. Besides, in experiment [1], the inhibition came out at 17%.

As to `COc1cc(OC)c2cc(C(=O)O)[nH]c2c1C=C1C(=O)NC(=S)NC1=O`, the inhibition of growth at 200 µM in the experiment with Bacillus subtilis and with Escherichia coli was 0% in each case. In experiment [1], this compound had an inhibition of 71%.

`COc1cc(OC)c2c(-c3ccccc3)c[nH]c2c1C=C1C(=O)NC(=S)NC1=O`: the inhibition of growth at 200 µM in the experiment on Bacillus subtilis and in the experiment with Escherichia coli was 0% each time. This compound also yielded an inhibition in experiment [1] of 14%.

In the case of `C=CCN1C(=O)/C(=C/c2c(OC)cc(OC)c3cc(C(=O)O)[nH]c23)SC1=S`, the inhibition of growth at 200 µM in the experiment on Bacillus subtilis is 21%; in the experiment on Escherichia coli, 30%. In experiment [1], this compound came in with an inhibition of 74%.

For `COC(=O)c1cc2c(OC)cc(OC)c(C=C3C(=O)NC(=O)NC3=O)c2[nH]1`, the inhibition of growth at 200 µM with Bacillus subtilis is 89%; with Escherichia coli, 20%. In experiment [1], this compound had an inhibition of 28%.

Consider `COc1cc(OC)c2c(-c3ccc(Cl)cc3)c[nH]c2c1C=C1C(=O)NC(=O)NC1=O`, for which the values for the inhibition of growth at 200 µM with Bacillus subtilis and in the experiment on Escherichia coli were 41% and 30%, respectively. The inhibition in experiment [1] was determined as 15%.

Take `COc1cc(OC)c2c(-c3ccccc3)c[nH]c2c1C=C1C(=O)NC(=O)NC1=O`: the results for the inhibition of growth at 200 µM in the experiment with Bacillus subtilis and with Escherichia coli were 83% and 0%, respectively. Moreover, in experiment [1], the inhibition amounted to 45%.

As for `C=CCN1C(=O)/C(=C/c2c(OC)cc(OC)c3c(-c4ccccc4)c[nH]c23)SC1=S`, the inhibition of growth at 200 µM in the experiment on Bacillus subtilis is 44%; with Escherichia coli, 66%. Also, the inhibition in experiment [1] stood at 0%.

As to `COc1cc(OC)c2c(-c3ccccc3)c[nH]c2c1/C=C1\SC(=S)NC1=O`, the inhibition of growth at 200 µM was found to be 44% with Bacillus subtilis and 45% with Escherichia coli. In addition, in experiment [1], the inhibition was 17%.

On to `COc1cc(OC)c2c(-c3ccc(Cl)cc3)c[nH]c2c1C=C1C(=O)NC(=S)NC1=O`, for which the inhibition of growth at 200 µM was determined as 0% in the experiment on Bacillus subtilis and 24% with Escherichia coli. The compound further returned an inhibition in experiment [1] of 14%.

In the case of `COc1cc(OC)c2cc(C(=O)O)[nH]c2c1/C=C1\SC(=S)NC1=O`, the inhibition of growth at 200 µM in the experiment with Bacillus subtilis came to 0%; in the experiment with Escherichia coli, 26%. Moreover, the inhibition in experiment [1] came to 36%.

`COC(=O)c1cc2c(OC)cc(OC)c(/C=C3\SC(=S)NC3=O)c2[nH]1`: the inhibition of growth at 200 µM in the experiment on Bacillus subtilis amounted to 45%; in the experiment on Escherichia coli it was 28%. This compound also showed an inhibition in experiment [1] of 3%.

For the compound `COc1cc(OC)c2cc(C(=O)O)[nH]c2c1C=C1C(=O)NC(=O)NC1=O`, the inhibition of growth at 200 µM in the experiment with Bacillus subtilis and in the experiment on Escherichia coli was 0% in each case. For the same compound, in experiment [1], the inhibition came out at 28%.

For `C=CCN1C(=O)/C(=C/c2c(OC)cc(OC)c3cc(C(=O)OC)[nH]c23)SC1=S`, the inhibition of growth at 200 µM came out at 22% in the experiment with Bacillus subtilis and 79% with Escherichia coli. This compound registered an inhibition in experiment [1] of 46%.

As to `C=CCN1C(=O)/C(=C/c2c(OC)cc(OC)c3c(-c4ccc(Cl)cc4)c[nH]c23)SC1=S`, the figures for the inhibition of growth at 200 µM in the experiment with Bacillus subtilis and with Escherichia coli were 8% and 14%, respectively. In addition, the inhibition in experiment [1] came to 34%.

With `C=CCN1C(=O)/C(=C/c2c(OC)cc(OC)c3cc(C(=O)OCc4ccccc4)[nH]c23)SC1=S`, the inhibition of growth at 200 µM with Bacillus subtilis amounted to 6%; with Escherichia coli, 28%. Also, the inhibition in experiment [1] turned out to be 63%.

Take `COc1cc(OC)c2c(-c3ccc(Cl)cc3)c[nH]c2c1/C=C1\SC(=S)NC1=O`: the inhibition of growth at 200 µM was 0% in the experiment with Bacillus subtilis and 15% in the experiment on Escherichia coli. The same compound gave an inhibition in experiment [1] of 21%.
